In ChEMBL document CHEMBL3286157, “Polyketides from the cultured lichen mycobiont of a Vietnamese Pyrenula sp” (J Nat Prod, 2014):
The source made the active and inactive calls. The rule behind the calls is not given here.

Columns and labels:
[1] = (§1) Inhibition of calf thymus DNA polymerase alpha assessed as incorporation of [3H]dTTP into poly(dA)/oligo(dT)18 DNA-template primer after 60 mins; design: species or system Bos taurus
In short: (§2)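 Pol α from calf thymus, purified by immunoaffinity column. Rat pol β expressed in E. coli JMpβ5. Template-primer poly(dA)/oligo(dT)18 (A/T 2:1) with [3H]dTTP (43 Ci/mmol). Each enzyme (0.05 unit) was preincubated with compound for 10 min at 0 °C in 50 mM Tris-HCl pH 7.5 with 1 mM DTT, 50% glycerol and 0.1 mM EDTA. Reaction ran 60 min at 37 °C. Activity relative to no-inhibitor control; IC50 from dose-response curves.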

[2] = organism: Bos taurus; assay: as §1; in short: as §2
[3] = target: DNA polymerase beta (Rattus norvegicus) (UniProt P06766); assay: (§3) Inhibition of rat recombinant DNA polymerase beta expressed in Escherichia coli JMpbeta5 cells assessed as incorporation of [3H]dTTP into poly(dA)/oligo(dT)18 DNA-template primer after 60 mins; in short: as §2
[4] = target: DNA polymerase beta (Rattus norvegicus, UniProt P06766); assay: as §3; in short: as §2
[5] = test system: HCT-116; assay: Cytotoxicity against human HCT116 cells assessed as inhibition of cell proliferation after 24 hrs by WST-1 assay; assay type: functional, cell-based; conditions: HCT-116, 24 h
In short: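 HCT116 cells from ATCC, grown in McCoy's 5A with 10% FBS, penicillin and streptomycin at 37 °C under 5% CO2. Plated at 1 × 10^4 cells per well with compound at 10 and 100 μM for 24 h. Viability read by WST-1. IC50 given as mean ± SD of five independent experiments.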

[6] = organism: Bos taurus; assay: Inhibition of calf thymus DNA polymerase alpha assessed as incorporation of [3H]dTTP into poly(dA)/oligo(dT)18 DNA-template primer at 100 uM after 60 mins
In short: (§4)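 Single-concentration screen at 100 μM. Compound was dissolved in DMSO and sonicated 30 s. Enzyme (0.05 unit of calf thymus pol α or E. coli-expressed rat pol β) was preincubated 10 min at 0 °C in Tris-HCl pH 7.5/DTT/glycerol/EDTA. Reaction with poly(dA)/oligo(dT)18 and [3H]dTTP ran 60 min at 37 °C. Activity given as percent of no-inhibitor control.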

[7] = target: DNA polymerase beta (Rattus norvegicus) (UniProt P06766); assay: Inhibition of rat recombinant DNA polymerase beta expressed in Escherichia coli JMpbeta5 cells assessed as incorporation of [3H]dTTP into poly(dA)/oligo(dT)18 DNA-template primer at 100 uM after 60 mins; in short: as §4

Row | Compound | IC50 [1] | IC50 [4] | inhibition [6] | inhibition [7] | inhibition [2] | inhibition [3] | IC50 [5]
1 | CC[C@@H](C)[C@H]1O[C@]1(C)[C@@H]1C(C)=C[C@@H]2CC(C)=CC[C@H]2[C@@H]1/C=C/C=C/C=C/C(=O)O | 8.1 µM | 9.5 µM | Active | Active | Dose-dependent effect | Dose-dependent effect | 6.4 µM
2 | Cc1cn([C@H]2CC[C@@H](COP(=O)(O)OP(=O)(O)OP(=O)(O)O)O2)c(=O)[nH]c1=O | > 100 µM | 30.8 µM |  |  |  |  | > 100 µM
3 | CC1=CC[C@@H]2[C@H](C=C(C)[C@H]3[C@]4(C)OCC[C@@H](C)[C@H]4O[C@H](/C=C/C=C/C(=O)O)[C@@H](O)[C@@]23O)C1 | > 100 µM | > 100 µM | Active | Active |  |  | > 100 µM
4 | C[C@@]1(CO)[C@H](O)CC[C@@]2(C)[C@H]1CC[C@H]1C[C@@H]3C[C@@]12CC[C@]3(O)CO [APHIDICOLIN] | 19.6 µM | > 100 µM |  |  |  |  | 9 µM
5 | CC1=CC[C@H]2[C@@H]3[C@H](O)[C@@H](/C=C/C=C/C(=O)O)O[C@@H]4[C@H](C)CCO[C@@]4(C)[C@@H]3C(C)=C[C@@H]2C1 | 47.2 µM | 37.9 µM | Active | Active |  |  | 74.8 µM

Now from value to compound, other results behind:

Row | IC50 [1] | IC50 [4] | inhibition [6] | inhibition [7] | Compound | inhibition [2] | inhibition [3] | IC50 [5]
6 | 17.3 µM | 19.5 µM | Active | Active | C=C1[C@@H]2C(C)=C[C@@H]3CC(C)=CC[C@H]3[C@@H]2[C@H](O)[C@@H](/C=C/C=C/C(=O)O)O[C@@H]1[C@H](C)CC | Dose-dependent effect | Dose-dependent effect | 26.1 µM
7 | > 100 µM | > 100 µM | Active | Active | C=C1[C@@H]([C@H](C)CC)O[C@H](/C=C/C=C/C(=O)O)[C@@H](O)[C@H]2[C@@H]3CC=C(C)C[C@H]3C=C(C)[C@@]12O |  |  | > 100 µM
8 | > 100 µM | > 100 µM | Active | Active | CC[C@@H](C)[C@H]1O[C@H](/C=C/C=C/C(=O)O)[C@@H](O)[C@@]2(O)[C@@H]3CC=C(C)C[C@H]3C=C(C)[C@H]2[C@]1(C)O |  |  | > 100 µM
